According to ChEMBL document CHEMBL4513216, “Probing the Open Global Health Chemical Diversity Library for Multistage-Active Starting Points for Next-Generation Antimalarials” (ACS Infect Dis, 2020):

Assay: Toxicity liver stage against HepG2, at 10uM
Format: cell-based
Design: test concentration 10 uM, cell line HepG2-A16-CD81EGFP
Settings: human, HepG2-A16-CD81EGFP cells; read-out: INHIBITION
Method in brief: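 Uninfected HepG2-A16-CD81EGFP cells, 3 × 10^3 per well, 1536-well, plated on prespotted compound at 10 μM final, parasite-free screening media added to match infected plates; puromycin 10 μM positive, DMSO 0.5% negative; run in parallel with 48 h PbLuc assay at 37 °C, 5% CO2; viability by CellTiter-Glo luminescence, normalized to controls.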

| Structure (SMILES) | cytotoxicity at 10 µM [%] |
| --- | --- |
| C[C@H](c1ccc(F)cc1)n1c(C2CCC2)n[nH]c1=O | -5.95 |
| CNC(=O)C1Cn2ccnc2C2(CCN(Cc3cccs3)CC2)O1 (centres undefined) | -70.6 |
| O=C(O)CSc1nnc(-c2ccn[nH]2)n1-c1ccccc1C(F)(F)F | -3.85 |
| Cc1nc(C(=O)NCCS(=O)(=O)N2CCCC2)cs1 | 13.4 |
| N#Cc1c(Cl)nsc1NCC1(c2ccccc2)CCC1 | 26.7 |
| c1cnc(N2CCO[C@H]3CN(CC4CCOC4)C[C@H]32)cn1 (some centres undefined) | -104 |
| CC(C)N(C(=O)Cn1nc2n(c1=O)CCCCC2)C1CCC1 | -7.62 |
| CCS(=O)(=O)NC[C@]12COC[C@H]1CN(Cc1cccnc1OC)C2 | 1.97 |
| Cn1ccnc1N1CCN(C(=O)Cc2ccc(Cl)cc2)CC1 | 5.73 |
| Cc1nc(C)n(C2CCCN(C(=O)c3c(C)nn4cccnc34)C2)n1 (centres undefined) | -29.2 |
| Cc1c(NC(=O)N(C)CCn2cnnc2)cccc1OC1CCCC1 | -0.509 |
| Cc1cccc(CN2CCc3nnc(CN4CCCCC4)n3CC2)n1 | -1.45 |
| CNC(=O)[C@H]1C[C@@H]2CN(C(=O)c3cscn3)C[C@@H]2N1S(C)(=O)=O | -5.17 |
| CN1[C@H](CN2CCCC2)C[C@@H]2CN(C(=O)Cc3ccsc3)CC[C@@H]21 | -3.45 |
| CCOCC1CN(C(=O)N(C)C)Cc2nnn(CC3CC3)c21 (centres undefined) | -6.26 |
| Cc1nc(CN2CCOCC2c2[nH]ncc2C)cs1 (centres undefined) | 2.15 |
| O=C(Nc1cnccn1)[C@@H]1COC[C@H]2CN(C3CCCC3)C[C@H]21 | -21.9 |
| CN(C)c1nccc(C2CCCN(C(=O)CO)C2)n1 (centres undefined) | -29.1 |
| Cc1ccc(-c2nc(CNC3CCc4ncnn4C3)cs2)cc1 (centres undefined) | -9.27 |
| Cc1ccc(NC2CCN(C(=O)c3ccc(C(N)=O)s3)CC2)nn1 | 1.8 |
| Cc1nc(C)n(CC2CCCN(CC3CCCCC3)C2)n1 (centres undefined) | 2.04 |
| c1cc(-c2c[nH]c([C@@H]3COCCN3CC3CC3)n2)ccn1 | 6.82 |

| Structure (SMILES) | cytotoxicity at 10 µM [%] |
| --- | --- |
| CN(C)[C@@H]1CN(C(=O)Cc2ccsc2)[C@@H]2CCCO[C@H]12 | 3.08 |
| O=C(c1ccsc1)N1CCN2C[C@H](OCc3ccccn3)C[C@H]2C1 | -71.8 |
| O=S(=O)(N1CCCC1)N1CC[C@H](c2ccccc2)[C@H]2NCCCC[C@H]21 | -25.1 |
| CC(C)CN1Cc2c(C(=O)NC3CC3)ncn2-c2ccccc2S1(=O)=O | -77.6 |
| CC(OCC1CC1)C(=O)N1CCCN(Cc2nccn2C)CC1 (centres undefined) | 2.48 |
| c1ccc(-c2nc(CN3CCOC(Cn4cccn4)C3)co2)cc1 (centres undefined) | 0.724 |
| CCC[C@@H]1CN(Cc2cc3c(cc2OC)OCCO3)C[C@H]1C(=O)O | -9.47 |
| Nc1cc(C(=O)NC2CCCN(CCCc3ccccc3)C2)ccn1 (centres undefined) | 8.01 |
| c1cncc(CNCc2cccs2)c1 | 10.1 |
| CS(=O)(=O)c1cncnc1C1CCCNC1 (centres undefined) | -8.33 |
| CC1(c2ccc(Br)cc2)CC(=O)N(CC(N)=O)C1=O (centres undefined) | 2.05 |
| COc1cc(CN2CC[C@H](NC(C)=O)[C@@H](O)CC2)ccc1F | -9.19 |
| O=C(c1c[nH]c(=O)cn1)N1C[C@H]2CC[C@@H](C1)N(Cc1ccccc1)C2 | -126 |
| Cc1ccc(CN2CCC3(C2)C(=O)N(CC(C)C)c2ccccc23)s1 (centres undefined) | -0.324 |
| COc1ccc(CCC(=O)NC2CCC(O)CC2)cc1OC (centres undefined) | -5.26 |
| O=C(O)[C@@H]1CN(C(=O)c2cc(C3CC3)n[nH]2)C[C@H]1c1cccc(F)c1 | -9 |
| CC1CCN(C(=O)[C@H]2C[C@@H]3CCN(CC4CCOCC4)C[C@@H]3O2)CC1 | 9.85 |
| c1cnnc(N2CCCC(NCc3nc(-c4ccco4)no3)C2)c1 (centres undefined) | -20 |
| O=C(Cc1ccc(-n2cnnn2)cc1)Nc1nncs1 | 5.47 |
| CC[C@H](CO)NC(=O)c1coc(COc2cccc(F)c2F)n1 | 3.08 |
| COc1ccc(Br)cc1NCC(=O)NC(C)(C#N)C1CC1 (centres undefined) | 23.4 |
| O=C(O)c1ccc2[nH]cc(CN3CCCC3)c2c1 | -2.66 |

| Structure (SMILES) | cytotoxicity at 10 µM [%] |
| --- | --- |
| Cc1ccc(N2CCCC(NCc3ccc(C)o3)C2)nn1 (centres undefined) | 0.0722 |
| Cc1ccccc1CNC(Cn1cncn1)c1ccccc1 (centres undefined) | -1.45 |
| CCNC(=O)[C@@H]1CCCN1C1(C(=O)NC)CCCCC1 | 5.09 |
| COCC(Nc1ncnc2sc(C)c(C)c12)c1ccnn1C (centres undefined) | -4.53 |
| CCS(=O)(=O)c1ccccc1N1CCC(NC(C)=O)CC1 | -5.31 |
| CCc1nc(C2CCCN2C(=O)c2cnc[nH]2)no1 (centres undefined) | -13.6 |
| COc1ccc(-c2cc3cccn(CC(=O)N4CCOCC4)c-3n2)cc1 | -7.26 |
| COCC1CN(S(=O)(=O)Cc2ccc(C)cc2)Cc2c1cnn2C (centres undefined) | 3.51 |
| NS(=O)(=O)CCNC(=O)c1cc2ccccc2nc1N1CCCC1 | -10.7 |
| Cc1cnc(CN(C)C2CCCN(c3cccnn3)C2)cn1 (centres undefined) | 10.4 |
| CC(=O)NC1CCCN(C(=O)NCc2cc[nH]n2)C1 (centres undefined) | -11.5 |
| Cc1ccc2cc(CNCCCO)c(=O)[nH]c2c1 | 0.127 |
| CN(CCCO)C(=O)c1cc(COc2ccc3c(c2)CCCC3)on1 | -148 |
| CC(C)N1CCC(CC(=O)NC(C(=O)O)c2ccc(F)cc2)CC1 (centres undefined) | 0.0453 |
| CCCN1CCCn2nc(CNC(=O)CCc3scnc3C)cc2C1 | 1.47 |
| Cc1cc(C(=O)N2C[C@@H]3CN(S(C)(=O)=O)CCO[C@@H]3C2)c(C)o1 | -3.49 |
| CN1CCC(N2CC[C@H](c3nc4ccc(C(F)(F)F)cc4[nH]3)C2)CC1 | -10.2 |
| Cc1cccc(N2CC3(CCN(c4nncs4)C3)CC2=O)c1 (centres undefined) | 0.179 |
| CCCC(NC(=O)c1cc(C)ccc1C)c1nnn[nH]1 (centres undefined) | -9.11 |
| Cc1cnn(C2CCCN(C(=O)c3ccc(OCC4CC4)nc3)C2)c1 (centres undefined) | -4.04 |
| Cn1cc(Cl)cc1C(=O)N1CCCN(Cc2nccn2C)CC1 | -6.04 |
| COc1ccccc1C1(NCc2c(C)nc3c(C)cccn23)CCCC1 | 15.2 |

| Structure (SMILES) | cytotoxicity at 10 µM [%] |
| --- | --- |
| O=C(C1CC1)N1CCC2(CC1)CNc1ccc(F)cc12 | 11 |
| CN(C)C(=O)CN1C[C@H]2CC[C@@H](C1)N(Cc1ccccc1OCCO)C2 | 8.79 |
| COCCN1C[C@@H]2[C@@H](OC)CCN(Cc3cccs3)[C@@H]2C1 | 3.86 |
| CC(C)n1cnnc1CN(C)C(=O)C1CCCN(C2CCN(C)CC2)C1 (centres undefined) | -1.26 |
| Fc1cccc(C(NCc2ncc[nH]2)c2ccccc2)c1 (centres undefined) | 1.35 |
| Cc1cnc(C(=O)N2C[C@H]3CN(Cc4nccs4)C[C@H]3C2)cn1 | -147 |
| COc1cc(N2CCC3(CC2)CC(N2CCOCC2)CO3)ncn1 (centres undefined) | 3.44 |
| COc1ccc(-c2nc(CN3CCCS3(=O)=O)co2)cc1 | -6.24 |
| Cc1ccc(-c2ccnc(NC(c3ncccc3C)C3CC3)n2)c(C)n1 (centres undefined) | 0.656 |
| CC(C1CCN(Cc2ccc(N(C)C)nc2)CC1)N1CCOCC1 (centres undefined) | 6.06 |
| Cc1ccsc1-c1nccn1CCS(C)(=O)=O | 3.03 |
| Cc1cccc(Nc2cc(C)nc(C3CCN(C(C)C)C3)n2)n1 (centres undefined) | 9.93 |
| Cc1ccnn1CCC(=O)N1CCN(C2CCc3ccccc3C2)CC1 (centres undefined) | -118 |
| Cc1c(C(=O)NC(C)CC(=O)c2cccs2)cnn1C (centres undefined) | -8.71 |
| Cc1cccc(-c2ncc(CNC(C)CO)cn2)c1 (centres undefined) | 2.16 |
| CC(C)c1nnc(NC(=O)CSCc2cc(=O)n3ccccc3n2)s1 | 2.08 |
| CN(C)Cc1cnc2n1CCN(C(=O)Cc1cccc(F)c1)CC2 | -11.7 |
| CN(C)S(=O)(=O)N1CCN(C(=O)OC(C)(C)C)CC12CCCCC2 | 3.36 |
| O=C(c1cccs1)N1CC[C@H]2C[C@@H](c3nnc(C4CC4)o3)O[C@@H]2C1 | -109 |
| CCc1nc(CN2CCN(C(=O)C3(C#N)CCCCC3)CC2)cs1 | -3.6 |
| CC(C)NC(=O)N1CCC2(CC(=O)N(c3ccccc3)C2)C1 (centres undefined) | -2.59 |
| Cc1noc(C)c1CN(C)C(=O)c1ccc(NC2CC2)nc1 | -4.94 |

| Structure (SMILES) | cytotoxicity at 10 µM [%] |
| --- | --- |
| O=C(N[C@@H]1CCNC[C@H]1O)c1cc(F)cc(Cl)c1 | -3.12 |
| Clc1ccc(CN2CCc3c(ncn3C3CC3)C2)c2ncccc12 | 14 |
| CCOC(=O)N1CCN(C(=O)C2Cc3ccccc3CN2C)CC1 (centres undefined) | -19.2 |
| Cc1cc(NCCc2nnc(N)s2)nc(-c2ccccc2)n1 | 6.9 |
| O=S(=O)(C1CC1)N1CCOC2(CCCN(c3cccc(F)c3)C2)C1 (centres undefined) | 8.46 |
| CC(=O)N(C)c1nc(Cn2nnnc2C(C)C)cs1 | -2.01 |
| CC(=O)Nc1nc(CN2CCn3c(nnc3C(C)C)C2)cs1 | -2.17 |
| Cc1nc(CNCc2c(C)nn(C)c2N2CCOCC2)cs1 | -7.44 |
| Cc1cccc(C(=O)N2CCN(S(C)(=O)=O)[C@@H](C)C2)c1Cl | 5.58 |
| Cc1noc(CS(=O)(=O)c2cc(F)ccc2F)n1 | -0.23 |
| COc1ccc(Cl)cc1C(=O)N1CCCC(c2cc(C)[nH]n2)C1 (centres undefined) | -10.1 |
| COc1c(CNCc2ccc(Cn3cccn3)cc2)c(C)nn1C | 35.5 |
| Cc1ccc(CCN[C@@H]2c3ccccc3C3(CCNCC3)[C@H]2O)s1 | -2.72 |
| Cc1cc(NC(=O)Cc2ccc3c(c2)OCO3)n(C)n1 | 10.1 |
| Cc1ccccc1Cc1nc(CSc2nnc(N)n2C)no1 | 5.26 |
| O=C1CC(N(C(=O)c2csc(-c3ccccc3)n2)C2CC2)C(=O)N1 (centres undefined) | 15.2 |
| CN(Cc1ccon1)C(=O)C1CC(=O)N(Cc2cccnc2)C1 (centres undefined) | -3.83 |
| O=C(c1cnccn1)N1CC[C@@H]2CO[C@@H](CN3CCCC3)[C@@H]2C1 | -1.19 |
| CN1CCC(c2nnc(CN3CCOCC3)n2C)CC1 | -1.16 |
| CC(Cn1ccnc1)NCc1csc2c1CCCC2 (centres undefined) | -3.37 |
| O=C1NCCCCC1NC(=O)N1CCCc2cc(F)ccc21 (centres undefined) | -4.53 |
